Data from paper PMC4570879 (Journal of biomolecular screening, 2014).

Assays:
[1] = target: T1, Human recombinant catalytic domain of PERK (Homo sapiens, UniProt Q9NZJ5); settings: published PERK inhibitor; cited from earlier work
T1 sequence (Q9NZJ5 536-1116): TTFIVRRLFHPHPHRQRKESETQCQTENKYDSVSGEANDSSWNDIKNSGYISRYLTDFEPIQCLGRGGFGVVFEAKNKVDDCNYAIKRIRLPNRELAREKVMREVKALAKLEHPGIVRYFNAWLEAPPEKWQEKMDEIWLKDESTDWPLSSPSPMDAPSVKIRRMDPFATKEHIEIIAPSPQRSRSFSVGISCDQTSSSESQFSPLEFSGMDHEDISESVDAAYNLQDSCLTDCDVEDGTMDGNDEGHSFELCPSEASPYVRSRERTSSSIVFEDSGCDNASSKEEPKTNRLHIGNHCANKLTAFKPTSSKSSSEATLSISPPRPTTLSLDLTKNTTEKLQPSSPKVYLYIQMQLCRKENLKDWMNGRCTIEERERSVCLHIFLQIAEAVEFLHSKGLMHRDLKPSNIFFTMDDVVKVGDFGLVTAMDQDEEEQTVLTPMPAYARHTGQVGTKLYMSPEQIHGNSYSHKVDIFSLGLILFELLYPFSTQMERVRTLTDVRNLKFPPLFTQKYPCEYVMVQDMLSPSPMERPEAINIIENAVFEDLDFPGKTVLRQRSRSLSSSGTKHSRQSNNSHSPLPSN

[2] = target: T1, Human recombinant catalytic domain of PERK; experiment: Radiometric PERK kinase assay; type: biochemical; settings: method of replots
Outline: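 Radiometric filter assay using GST-tagged human PERK catalytic domain (aa 536–1116) at 8 nM and full-length Flag-tagged eIF2α. Buffer was 20 mM HEPES pH 7.2, 10 mM MgCl₂, 150 mM NaCl, 0.01% Tween 20, with [γ-³³P]ATP, at room temperature. Initial velocity versus ATP was measured at fixed 10 µM eIF2α across several test compound concentrations. Reactions were stopped with 75 mM phosphoric acid, filter-captured, washed and scintillation-counted; no-PERK background; analysed by replots.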

[3] = system: PERK; experiment: Thapsigargin-induced eIF2α phosphorylation in MEFs; type: cell-based, mouse; settings: wild-type MEFs, pretreated at 50 µM for 1 or 24 h, then thapsigargin 500 nM 1 h
Outline: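 Wild-type mouse embryonic fibroblasts were grown in high-glucose DMEM with 4 mM L-glutamine, 10% FBS, penicillin/streptomycin and β-mercaptoethanol. Cells were pretreated with test compound at 50 µM for 1 or 24 h, then with 500 nM thapsigargin for 1 h; PERK⁻/⁻ MEFs served as control.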

mechanism of inhibition with respect to ATP ([2]; ATP variable, fixed eIF2α) | mechanism of inhibition with respect to eIF2α ([2]; eIF2α variable, fixed ATP) | Structure (SMILES) | mechanism of action on PERK [1] | stress-dependent eIF2α phosphorylation [3]
 |  | Cn1cc(-c2ccc3c(c2)CCN3C(=O)Cc2cccc(C(F)(F)F)c2)c2c(N)ncnc21 [GSK2606414, 7-Methyl-5-(1-{[3-(trifluoromethyl)phenyl]acetyl}-2,3-di-hydro-1H–indol-5-yl)-7H–p yrrolo[2,3-d]pyrimidin-4-amine] | ATP competitive | 
noncompetitive | noncom-petitive | O=c1ccc2nccc3c4ccccc4n1c23 [LDN-0022506, canthin-6-one] |  | inhibited
